From paper PMC8373685 (European journal of medicinal chemistry, 2021)
Each block holds one molecule with its values, some of them ahead of it.

Columns and labels:
[1] = test system: TNFα-induced IKKβ-mediated NFκB activity; assay: κB luciferase reporter assay; type: cell-based; conditions: for inhibition of TNFα-induced NFκB activity (SAR, in words): A549 luciferase reporter
MiaPaCa2 cells [2] = assay: Colony formation assay; type: cell-based; conditions: 5 μM; compared to DMSO treated cells
Summary of the method: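 MiaPaCa2 cells (1.0×10³) were seeded in 6-well plates and treated 24 h. They were then washed and grown 8–10 days, with medium changed every 3 days. Cells were fixed in 4% paraformaldehyde 15 min and stained with 0.5% crystal violet 2 h at room temperature. Colonies were counted in triplicate from 10x bright-field images against vehicle (DMSO); unpaired t-test.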

MiaPaCa2 cells [3] = assay: Cell scratch; type: cell-based; conditions: 5 μM at 24 and 48h; compared to DMSO
[4] = test system: MiaPaCa2 cells subcutaneously implanted; assay: Pancreatic tumor xenograft model; type: in vivo, athymic nude mice; conditions: treated versus vehicle, n = 5
Summary of the method: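 MiaPaCa2 cells (2.5×10⁶, Matrigel 2:1) were implanted s.c. in the flank of athymic nude mice and randomized at day 20 (n=6/group). Arms: vehicle, test compound 40 mg/kg orally daily, gemcitabine 15 mg/kg i.p. every 72 h, or combination. Mice were sacrificed after day 27. On FFPE tumors, Ki-67 was scored as % positive cells over 4 fields, and p-IKKβ by IHC histoscore (proportion 1–5 × intensity 0–3); n=5, unpaired t-test.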

MiaPaCa2 cells [5] = assay: Live/dead cell assay; type: cell-based; conditions: 5 and 10 μM for 24h
MiaPaCa2 = assay: Growth inhibition assay; type: cell-based
Summary of the method: (§1)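 Cell viability was read with PrestoBlue after 72 h incubation with test compound, n=3. Data are average ± SEM.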

[6] = Pharmacokinetic studies in mice; type: in vivo, CD1 mice
Summary of the method: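 CD1 mice received test compound orally at 20 mg/kg in DMSO:PEG400:H₂O 1:4:5, or intravenously at 10 mg/kg in DMSO:PEG400:H₂O 1:5:4. Mice were sacrificed at 0.083–24 h (8 time points) and plasma analysed by LC/MS/MS with carbamazepine as internal standard. PK parameters came from non-compartmental analysis; oral bioavailability was derived from oral versus intravenous AUC.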

T3M4 = assay: Growth inhibition assay; type: cell-based; conditions: 3-day cell growth assay
Summary of the method: as §1

[7] = test system: caspase 3/7 activity in MiaPaCa2 cells; assay: Caspase 3/7 assay; type: cell-based; conditions: 10 μM, 24h
Summary of the method: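 MiaPaCa2 cells were exposed to test compound for 24 h at 0.1% final DMSO, n=3. At 21 h, alamarBlue (1/10 well volume) was added for 3 h and fluorescence read at 560ex/590em. Plates equilibrated 15 min at room temperature, then Caspase-Glo reagent was added and luminescence read 2 h later. Value = (luminescence×100/fluorescence)/DMSO average.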

Molecule: 1-(4-fluoro-3-(trifluoromethoxy)phenyl)-3-(3-(1-methyl-1H-pyrazol-4-yl)quinoxalin-6-yl)urea [compound 83]
inhibition of TNFα-induced NFκB activity (SAR, in words) ([1]; screened at 10μM): further improved

Molecule: Cn1cc(-c2cnc3ccc(NC(=O)Nc4ccc(F)c(Br)c4)cc3c2)cn1 [compound 85, 1-(3-bromo-4-fluorophenyl)-3-(3-(1-methyl-1H-pyrazol-4-yl)quinolin-6-yl)urea]
inhibition of TNFα-induced NFκB activity (SAR, in words) ([1]; screened at 10μM): loss of activity

Molecule: Cn1ccc(-c2cnc3ccc(NC(=O)Nc4ccc(F)c(Br)c4)cc3n2)c1 [compound 86, 1-(3-bromo-4-fluorophenyl)-3-(3-(1-methyl-1H-pyrrol-3-yl)quinoxalin-6-yl)urea]
inhibition of TNFα-induced NFκB activity (SAR, in words) ([1]; screened at 10μM): loss of activity

Molecule: 1-(3-chloro-4-fluorophenyl)-3-(3-(1-methyl-1H-pyrazol-4-yl)quinoxalin-6-yl)urea [compound 80]
potency in NFκB screen relative to 13–197 ([1]; screened at 10μM): ~ 3 fold

Molecule: 1-(4-fluoro-3-(trifluoromethyl)phenyl)-3-(3-(1-methyl-1H-pyrazol-4-yl)quinoxalin-6-yl)urea [compound 84]
inhibition of colony forming ability (MiaPaCa2 cells [2]): > 50%
inhibition of cell migration (MiaPaCa2 cells [3]): more effective inhibiting the migration of PDAC cells
p-IKKβ levels in tumor tissue ([4]; immunohistochemistry): reduction in p-IKKβ levels
Ki67 staining (proliferation index) in tumor tissue [4]: reduction in Ki67 staining
cell death in live/dead assay (MiaPaCa2 cells [5]): induced MiaPaCa2 cell death in a dose-dependent manner
growth inhibition (MiaPaCa2; 3-day cell growth assay, MiaPaCa2): low-μM potency
potency in inhibiting pancreatic cancer cell growth relative to 13–197 (MiaPaCa2; cell line not specified at place): ~ 4 fold
increase in oral bioavailability (%F) relative to 13–197 [6]: ~ 5.7 fold
intravenous exposure (AUC0−∞) relative to oral exposure ([6]; 10 mg/kg intravenous versus 20 mg/kg oral): ~ 2.8 fold
Tmax and Cmax relative to 13–197 ([6]; 20 mg/kg oral): ~ 2.5 times
exposure (AUC0−∞) relative to 13–197 ([6]; 20 mg/kg oral): ~ 4.3 fold
growth inhibition (T3M4): low-μM potency
caspase 3/7 activation [7]: most potently induced caspase activation
caspase 3/7 induction relative to 13–197 [7]: ~ 4 fold
IC50 ratio versus 13–197, TNFα-induced NFκB inhibition ([1]; 84 versus reported value for 13–197): ~ 2.5 fold
IC50 ([1]; read-out: IC50, TNFα-induced IKKβ-mediated NFκB activity, dose-response, dual luciferase reporter assay, n = 3): 3.3 ± 0.5 µM
inhibition of TNFα-induced NFκB activity (SAR, in words) ([1]; screened at 10μM): most potent inhibitor

The next lines start with the values.

inhibition of TNFα-induced NFκB activity (SAR, in words) ([1]; screened at 10μM): further improvement of activity
Molecule: 1-(3-(1-methyl-1H-pyrazol-4-yl)quinoxalin-6-yl)-3-(3-(trifluoromethyl)phenyl)urea [compound 79]

inhibition of TNFα-induced NFκB activity (SAR, in words) ([1]; screened at 10μM): dramatically reduced the activity
Molecule: 1-(4-fluoro-3-methylphenyl)-3-(3-(1-methyl-1H-pyrazol-4-yl)quinoxalin-6-yl)urea [compound 81]

inhibition of TNFα-induced NFκB activity (SAR, in words) ([1]; screened at 10μM): activity was restored
Molecule: 1-(4-fluoro-3-methoxyphenyl)-3-(3-(1-methyl-1H-pyrazol-4-yl)quinoxalin-6-yl)urea [compound 82]
